Measured values taken from ChEMBL document CHEMBL5705901, “Exploiting selective BCL-2 family inhibitors to dissect cell survival dependencies and define improved strategies for cancer therapy” (Sci Transl Med, 2015).

Assays:
[1] = Inhibition of granulocyte colony formation in human bone marrow cells at 0.1 to 20 uM incubated for 14 to 16 days in presence of docetaxel by light microscopic analysis; format: toxicity, cell-based; details: bone marrow cell, dose lower 0.1 µM, time lower 14 day, dose upper 20 µM, time upper 16 day
Method in brief: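 Human bone marrow granulocyte colony-forming assay in semisolid medium, increasing inhibitor concentrations ± 5 nM docetaxel; colonies counted by light microscopy after 14 days; triplicate means with SD; combinations compared with docetaxel alone by Student's t test.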

DMS-79 = assay: Antiproliferative activity against human DMS 79 assessed as reduction in cell viability incubated for 48 hrs by CellTiter-Glo cell vaibility assay; format: functional, cell-based; details: DMS-79, 48 h
Method in brief: (§1)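 Tumour cell lines (SCLC panel and AML panel) exposed to increasing concentrations for 48 hours, then cell viability measured. Cell-killing EC50 taken from the concentration-response.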

EOL1 = assay: Antiproliferative activity against human EOL1 assessed as reduction in cell viability incubated for 48 hrs by CellTiter-Glo cell vaibility assay; format: functional, cell-based; details: EOL1, 48 h; method in brief: as §1
NCI-H345 = assay: Antiproliferative activity against human NCI-H345 assessed as reduction in cell viability incubated for 48 hrs by CellTiter-Glo cell vaibility assay; format: functional, cell-based; details: NCI-H345, 48 h; method in brief: as §1
HEL = assay: Antiproliferative activity against human HEL harboring JAK2 V617F mutant assessed as reduction in cell viability incubated for 48 hrs by CellTiter-Glo cell vaibility assay; format: functional, cell-based; method in brief: as §1
MOLT-4 = assay: Antiproliferative activity against Bcl-xl dependent human MOLT-4 cells assessed as reduction in cell viability by measuring effect concentration by CellTiter-Glo reagent based assay; format: functional
SKM-1 = assay: Antiproliferative activity against human SKM-1 assessed as reduction in cell viability incubated for 48 hrs by CellTiter-Glo cell vaibility assay; format: functional, cell-based; details: SKM-1, 48 h; method in brief: as §1
HL-60 = assay: Antiproliferative activity against human HL-60 assessed as reduction in cell viability incubated for 48 hrs by CellTiter-Glo cell vaibility assay; format: functional, cell-based; details: HL-60, 48 h; method in brief: as §1
Kasumi 1 = assay: Antiproliferative activity against human Kasumi 1 assessed as reduction in cell viability incubated for 48 hrs by CellTiter-Glo cell vaibility assay; format: functional, cell-based; details: Kasumi 1, 48 h; method in brief: as §1
[2] = Antiproliferative activity against human ME-1 assessed as reduction in cell viability incubated for 48 hrs by CellTiter-Glo cell vaibility assay; format: functional, cell-based; details: ME-1, 48 h; method in brief: as §1
OCI-AML-5 = assay: Antiproliferative activity against human OCI-AML5 assessed as reduction in cell viability incubated for 48 hrs by CellTiter-Glo cell vaibility assay; format: functional, cell-based; details: OCI-AML-5, 48 h; method in brief: as §1
[3] = Inhibition of granulocyte colony formation in human bone marrow cells at 0.1 to 20 uM incubated for 14 to 16 days by light microscopic analysis; format: toxicity, cell-based; details: bone marrow cell, dose lower 0.1 µM, time lower 14 day, dose upper 20 µM, time upper 16 day
Method in brief: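 Isolated human bone marrow cells cultured in semisolid medium with increasing inhibitor concentrations; granulocyte (neutrophil) colonies counted by light microscopy after 15–16 days; triplicate means with SD; Student's t test versus solvent control.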

SET-2 = assay: Antiproliferative activity against human SET2 harboring JAK2 V617F mutant assessed as reduction in cell viability incubated for 48 hrs by CellTiter-Glo cell vaibility assay; format: functional, cell-based; details: SET-2, 48 h; method in brief: as §1
GDM-1 = assay: Antiproliferative activity against human GDM-1 assessed as reduction in cell viability incubated for 48 hrs by CellTiter-Glo cell vaibility assay; format: functional, cell-based; details: GDM-1, 48 h; method in brief: as §1
[4] = Antiproliferative activity against human HNT-34 assessed as reduction in cell viability incubated for 48 hrs by CellTiter-Glo cell vaibility assay; format: functional, cell-based; details: HNT-34, 48 h; method in brief: as §1
KG-1 = assay: Antiproliferative activity against human KG-1 assessed as reduction in cell viability incubated for 48 hrs by CellTiter-Glo cell vaibility assay; format: functional, cell-based; details: KG-1, 48 h; method in brief: as §1
OCI-AML-3 = assay: Antiproliferative activity against human OCI-AML-3 assessed as reduction in cell viability incubated for 48 hrs by CellTiter-Glo cell vaibility assay; format: functional, cell-based; details: OCI-AML-3, 48 h; method in brief: as §1
NCI-H187 = assay: Antiproliferative activity against human NCI-H187 assessed as reduction in cell viability incubated for 48 hrs by CellTiter-Glo cell vaibility assay; format: functional, cell-based; details: NCI-H187, 48 h; method in brief: as §1
NCI-H889 = assay: Antiproliferative activity against human NCI-H889 assessed as reduction in cell viability incubated for 48 hrs by CellTiter-Glo cell vaibility assay; format: functional, cell-based; details: NCI-H889, 48 h; method in brief: as §1
[5] = Antiproliferative activity against human PL-21 assessed as reduction in cell viability incubated for 48 hrs by CellTiter-Glo cell vaibility assay; format: functional, cell-based; details: PL-21, 48 h; method in brief: as §1
MV4-11 = assay: Antiproliferative activity against human MV4-11 assessed as reduction in cell viability incubated for 48 hrs by CellTiter-Glo cell vaibility assay; format: functional, cell-based; details: MV4-11, 48 h; method in brief: as §1
[6] = Antiproliferative activity against human UKE-1 harboring JAK2 V617F mutant assessed as reduction in cell viability incubated for 48 hrs by CellTiter-Glo cell vaibility assay; format: functional, cell-based; details: UKE1, 48 h; method in brief: as §1
OCI-AML2 = assay: Antiproliferative activity against human OCI-AML2 assessed as reduction in cell viability incubated for 48 hrs by CellTiter-Glo cell vaibility assay; format: functional, cell-based; details: OCI-AML2, 48 h; method in brief: as §1
NCI-H211 = assay: Antiproliferative activity against human NCI-H211 assessed as reduction in cell viability incubated for 48 hrs by CellTiter-Glo cell vaibility assay; format: functional, cell-based; details: NCI-H211, 48 h; method in brief: as §1
[7] = target: Induced myeloid leukemia cell differentiation protein Mcl-1 (Homo sapiens, UniProt Q07820); assay: Binding affinity to MCL-1 (unknown origin) assessed as dissociation constant incubated for 1 hrs by TR-FRET assay
Induced myeloid leukemia cell differentiation protein Mcl-1, sequence (Q07820 whole entry): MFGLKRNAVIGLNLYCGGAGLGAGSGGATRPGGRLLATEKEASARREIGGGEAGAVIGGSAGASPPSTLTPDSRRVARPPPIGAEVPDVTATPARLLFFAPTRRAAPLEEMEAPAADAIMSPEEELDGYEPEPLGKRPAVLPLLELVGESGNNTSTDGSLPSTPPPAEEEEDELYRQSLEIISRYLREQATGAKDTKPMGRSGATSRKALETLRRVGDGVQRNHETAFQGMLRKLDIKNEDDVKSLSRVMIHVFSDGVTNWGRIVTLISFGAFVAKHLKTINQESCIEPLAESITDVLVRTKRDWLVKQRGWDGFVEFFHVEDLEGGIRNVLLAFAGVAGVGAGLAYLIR

THP-1 = assay: Antiproliferative activity against human THP-1 assessed as reduction in cell viability incubated for 48 hrs by CellTiter-Glo cell vaibility assay; format: functional, cell-based; details: THP-1, 48 h; method in brief: as §1
NCI-H1048 = assay: Antiproliferative activity against human NCI-H1048 assessed as reduction in cell viability incubated for 48 hrs by CellTiter-Glo cell vaibility assay; format: functional, cell-based; details: NCI-H1048, 48 h; method in brief: as §1
[8] = Antiproliferative activity against human MOLM16 assessed as reduction in cell viability incubated for 48 hrs by CellTiter-Glo cell vaibility assay; format: functional, cell-based, MOLM-16; details: MOLM16, 48 h; method in brief: as §1
NCI-H446 = assay: Antiproliferative activity against human NCI-H446 assessed as reduction in cell viability incubated for 48 hrs by CellTiter-Glo cell vaibility assay; format: functional, cell-based; details: NCI-H446, 48 h; method in brief: as §1
SIG-M5 = assay: Antiproliferative activity against human SIG-M5 assessed as reduction in cell viability incubated for 48 hrs by CellTiter-Glo cell vaibility assay; format: functional, cell-based; details: SIG-M5, 48 h; method in brief: as §1
[9] = Antiproliferative activity against human OCI-M2 assessed as reduction in cell viability incubated for 48 hrs by CellTiter-Glo cell vaibility assay; format: functional, cell-based; details: OCI-M2, 48 h; method in brief: as §1
[10] = Antiproliferative activity against human OCI-M1 assessed as reduction in cell viability incubated for 48 hrs by CellTiter-Glo cell vaibility assay; format: functional, cell-based; details: OCI-M1, 48 h; method in brief: as §1
ML-2 = assay: Antiproliferative activity against human ML-2 assessed as reduction in cell viability incubated for 48 hrs by CellTiter-Glo cell vaibility assay; format: functional, cell-based; details: ML-2, 48 h; method in brief: as §1
NCI-H69 = assay: Antiproliferative activity against human NCI-H69 assessed as reduction in cell viability incubated for 48 hrs by CellTiter-Glo cell vaibility assay; format: functional, cell-based; details: NCI-H69, 48 h; method in brief: as §1
NOMO-1 = assay: Antiproliferative activity against human NOMO-1 assessed as reduction in cell viability incubated for 48 hrs by CellTiter-Glo cell vaibility assay; format: functional, cell-based; details: NOMO-1, 48 h; method in brief: as §1
NCI-H1417 = assay: Antiproliferative activity against human NCI-H1417 assessed as reduction in cell viability incubated for 48 hrs by CellTiter-Glo cell vaibility assay; format: functional, cell-based; details: NCI-H1417, 48 h; method in brief: as §1
MOLM-13 = assay: Antiproliferative activity against human MOLM-13 assessed as reduction in cell viability incubated for 48 hrs by CellTiter-Glo cell vaibility assay; format: functional, cell-based; details: MOLM-13, 48 h; method in brief: as §1
NCI-H1836 = assay: Antiproliferative activity against human NCI-H1836 assessed as reduction in cell viability incubated for 48 hrs by CellTiter-Glo cell vaibility assay; format: functional, cell-based; details: NCI-H1836, 48 h; method in brief: as §1
[11] = Antiproliferative activity against human NCI-H847 assessed as reduction in cell viability incubated for 48 hrs by CellTiter-Glo cell vaibility assay; format: functional, cell-based; details: NCI-H847, 48 h; method in brief: as §1

EC50 (NCI-H345): 1200 nM | EC50 (MOLT-4): > 5000 nM | EC50 (SKM-1): 2530 nM | EC50 (HL-60): 100 nM | EC50 (OCI-AML-5): 110 nM | EC50 (OCI-AML-3): > 5000 nM | EC50 (NCI-H187): 850 nM | EC50 (NCI-H889): 15 nM | EC50 (MV4-11): 100 nM | EC50 (OCI-AML2): 100 nM | EC50 (NCI-H211): 330 nM | Ki [7]: > 444 nM | EC50 (THP-1): 820 nM | EC50 (NCI-H1048): 2700 nM | EC50 (NCI-H446): 2400 nM | EC50 (NCI-H69): 3860 nM | EC50 (NCI-H1417): 4100 nM | EC50 (MOLM-13): 100 nM | EC50 (NCI-H1836): 5000 nM
Structure (SMILES): CC1(C)CCC(CN2CCN(c3ccc(C(=O)NS(=O)(=O)c4ccc(NCC5CCOCC5)c([N+](=O)[O-])c4)c(Oc4cnc5[nH]ccc5c4)c3)CC2)=C(c2ccc(Cl)cc2)C1 [VENETOCLAX]
Activity [1]: Toxic | EC50 (DMS-79): 4620 nM | EC50 (EOL1): 100 nM | EC50 (HEL): 3370 nM | EC50 (Kasumi 1): 1000 nM | EC50 [2]: > 5000 nM | Activity [3]: Toxic | EC50 (SET-2): 3330 nM | EC50 (GDM-1): 100 nM | EC50 [4]: 1700 nM | EC50 (KG-1): 1200 nM | EC50 [5]: 1810 nM | EC50 [6]: 3060 nM | EC50 [8]: 40 nM | EC50 (SIG-M5): 100 nM | EC50 [9]: 4050 nM | EC50 [10]: > 5000 nM | EC50 (ML-2): 100 nM | EC50 (NOMO-1): > 5000 nM | EC50 [11]: 3900 nM
